This note sets out measurements from ChEMBL document CHEMBL1132197, “Stereospecific synthesis, structure-activity relationship, and oral bioavailability of tetrahydropyrimidin-2-one HIV protease inhibitors” (J Med Chem, 1999).

In assay [1] the target is Human immunodeficiency virus type 1 protease (Human immunodeficiency virus 1, UniProt Q72874). Description: Inhibition constant of HIV protease inhibitors. The essentials:
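HIV protease (HIVPR) inhibition constant was determined by monitoring cleavage of a fluorescent peptide substrate, with products separated and quantified by HPLC.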

The next assay concerns MT2. Put plainly: Antiviral activity by measuring its effect on the accumulation of viral RNA transcripts on infection of MT-2 cells with HIV-1 RF. The format is functional. Conditions: Homo sapiens. In short, it runs like this:
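Viral RNA transcript accumulation read 3 days after HIV-1 RF infection of MT-2 cells. IC90 is the concentration cutting viral RNA by 90% versus an untreated infected culture. TC50 came from MTT dye reduction in uninfected MT-2 cultures grown 3 days with compound.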

Consider `N=C(NO)c1cccc(CN2C(=O)N(Cc3cccc(C(=N)NO)c3)[C@H](Cc3ccc(F)cc3)[C@H](O)[C@H]2CCc2ccc(F)cc2)c1`, for which the affinity in assay [1], expressed as Ki, was 0.02 nM. Also, the IC90 – broadly, the concentration needed for an effect of 90% – with MT2 is 49 nM.

As to `NC(=O)c1cccc(CN2C(=O)N(Cc3cccc(C(N)=O)c3)[C@H](Cc3ccccc3)[C@H](O)[C@H]2CCc2ccccc2)c1`, the inhibition constant (Ki) (as a rule, the equilibrium dissociation constant of an inhibitor or competing ligand from its target) in assay [1] is 0.09 nM.

Turning to `NC(=O)c1cccc(CN2C(=O)N(Cc3cccc(C(N)=O)c3)[C@H](Cc3ccc(F)cc3)[C@H](O)[C@H]2CCc2ccc(F)cc2)c1`, in assay [1], affinity was put at a Ki of 0.31 nM. The molecule further displayed an IC90 in the assay on MT2 of 35 nM.

In turn, `CNc1cccc(CN2C(=O)N(Cc3cccc(NC)c3)[C@H](Cc3ccccc3)[C@H](O)[C@H]2CCc2ccccc2)c1` gave an IC90 in the assay with MT2 of 328 nM.

In assay [1], `N#Cc1cc(CN2C(=O)N(Cc3ccc(F)c(C#N)c3)[C@H](Cc3ccccc3)[C@H](O)[C@H]2CCc2ccccc2)ccc1F` registered an inhibition constant Ki of 230 nM.

`Nc1cc(CN2C(=O)N(Cc3ccc(F)c(N)c3)[C@H](Cc3ccccc3)[C@H](O)[C@H]2CCc2ccccc2)ccc1F`: it took 36 nM to reach the 90% level with MT2 (IC90).

In assay [1], `O=C(Nc1nccs1)c1cccc(CN2C(=O)N(Cc3cccc(C(=O)Nc4nccs4)c3)[C@H](Cc3ccccc3)[C@H](O)[C@H]2CCc2ccccc2)c1` showed an inhibition constant (Ki) of 0.03 nM. In addition, the 90% effect concentration (IC90) in the assay with MT2 is 31 nM.

As to `Cc1ccc(NC(=O)c2cccc(CN3C(=O)N(Cc4cccc(C(=O)Nc5ccc(C)cn5)c4)[C@H](Cc4ccccc4)[C@H](O)[C@H]3CCc3ccccc3)c2)nc1`, affinity in assay [1] was put at a Ki of 0.08 nM. In the assay with MT2, this molecule gave an IC90 of 26 nM.

As for `Nc1cccc(CN2C(=O)N[C@H](CCc3ccccc3)[C@@H](O)[C@H]2Cc2ccccc2)c1`, in assay [1], the affinity corresponds to a Ki of 6.2 nM. Further, it took 4330 nM to reach the 90% level with MT2 (IC90).

`N#Cc1cc(CN2C(=O)N(Cc3ccccc3)[C@H](CCc3ccccc3)[C@@H](O)[C@H]2Cc2ccccc2)ccc1F`: the Ki in assay [1] worked out at 40 nM.

In assay [1], `O=C(O)c1cccc(CN2C(=O)N(Cc3cccc(C(=O)O)c3)[C@H](Cc3ccccc3)[C@H](O)[C@H]2CCc2ccccc2)c1` returned a Ki of 0.87 nM.

In turn, `N#Cc1cc(CN2C(=O)N[C@H](CCc3ccccc3)[C@@H](O)[C@H]2Cc2ccccc2)ccc1F` returned a Ki in assay [1] of 110 nM.

As for `N/C(=N\O)c1cccc(CN2C(=O)N(CC3CC3)[C@H](CCc3ccccc3)[C@@H](O)[C@H]2Cc2ccccc2)c1`, the Ki in assay [1] is 0.48 nM. Also, the IC90 in the assay with MT2 worked out at 36 nM.

`[N-]=[N+]=N[C@@H](Cc1ccccc1)[C@@H]1[C@@H](O)[C@@H](Cc2ccccc2)N(Cc2ccc3ccccc3c2)C(=O)N1Cc1ccc2ccccc2c1` came in with a Ki in assay [1] of 330 nM.

In turn, `NC(=O)c1cccc(CN2C(=O)N(Cc3cccc(C(N)=O)c3)[C@H](Cc3ccc(F)c(F)c3)[C@H](O)[C@H]2CCc2ccc(F)c(F)c2)c1` had a Ki in assay [1] of 0.15 nM. Moreover, the IC90 with MT2 came out at 90 nM.

For the molecule `Nc1cccc(CN2C(=O)N[C@H](Cc3ccccc3)[C@H](O)[C@H]2CCc2ccccc2)c1`, the inhibition constant (Ki) in assay [1] is 157 nM.

`O=C1[C@@H](CCc2ccccc2)N(Cc2ccccc2)C(=O)N(Cc2ccccc2)[C@@H]1Cc1ccccc1`: the Ki in assay [1] is 1500 nM.

On to `N#Cc1cccc(CN2C(=O)N3C(Cc4ccccc4)[C@@H]3[C@@H](O)[C@H]2Cc2ccccc2)c1` (stereo not given in full), for which the Ki in assay [1] was 2400 nM.

Regarding `N#Cc1cccc(CN2C(=O)N(Cc3cccc(N)c3)[C@H](Cc3ccccc3)[C@H](O)[C@H]2CCc2ccccc2)c1`, in assay [1], the affinity, expressed as Ki, was 1.6 nM. Moreover, in the assay with MT2, the IC90 is 565 nM.

Molecule `NC(=O)c1cc(CN2C(=O)N(Cc3ccc(F)c(C(N)=O)c3)[C@H](Cc3ccccc3)[C@H](O)[C@H]2CCc2ccccc2)ccc1F` showed an IC90 with MT2 of 490 nM.

For `N#Cc1cc(CN2C(=O)N(Cc3ccccc3)[C@H](Cc3ccccc3)[C@H](O)[C@H]2CCc2ccccc2)ccc1F`, in assay [1], the Ki worked out at 33 nM.

For the molecule `Cc1n[nH]c2ccc(CN3C(=O)N(Cc4cccc(N)c4)[C@H](Cc4ccccc4)[C@H](O)[C@H]3CCc3ccccc3)cc12`, the Ki in assay [1] is 0.13 nM. The concentration for an effect of 90% (IC90) in the assay on MT2 was 32 nM.

In assay [1], `Cc1n[nH]c2ccc(CN3C(=O)N(Cc4ccc5[nH]nc(C)c5c4)[C@H](Cc4ccccc4)[C@H](O)[C@H]3CCc3ccccc3)cc12` yielded a Ki of 0.1 nM. Moreover, the IC90 with MT2 is 18 nM.

Regarding `NC(=O)c1cccc(CN2C(=O)N(Cc3cccc(N)c3)[C@H](Cc3ccccc3)[C@H](O)[C@H]2CCc2ccccc2)c1`, the Ki in assay [1] is 0.06 nM. Moreover, the IC90 with MT2 turned out to be 24 nM.

Regarding `Nc1cccc(CN2C(=O)N(Cc3ccc4[nH]ncc4c3)[C@H](Cc3ccccc3)[C@H](O)[C@H]2CCc2ccccc2)c1`, in assay [1], affinity was put at a Ki of 0.08 nM. Also, the 90% effect level with MT2 (IC90) was put at 13 nM.

In assay [1], `O=C1N(CC2CC2)[C@H]([C@@H](O)Cc2ccccc2)[C@@H](O)[C@@H](Cc2ccccc2)N1CC1CC1` had a Ki of 410 nM.

As for `O=C1N[C@H](Cc2ccccc2)[C@H](O)[C@H]2C(Cc3ccccc3)N12` (stereo not given in full), the Ki in assay [1] amounted to 3000 nM.

As to `Nc1[nH]nc2ccc(CN3C(=O)N(Cc4ccc5n[nH]c(N)c5c4)[C@H](Cc4ccccc4)[C@H](O)[C@H]3CCc3ccccc3)cc12`, the inhibitory constant (Ki) in assay [1] worked out at 0.03 nM. Besides, in the assay with MT2, it took 383 nM to reach the 90% level (IC90).

As for `O=C1N(Cc2ccccc2)C[C@@H](O)[C@@H](Cc2ccccc2)N1Cc1ccccc1`, the Ki in assay [1] is 2400 nM.

`Nc1[nH]nc2ccc(CN3C(=O)N[C@H](CCc4ccccc4)[C@@H](O)[C@H]3Cc3ccccc3)cc12` registered a Ki in assay [1] of 0.38 nM. In addition, the IC90 with MT2 was found to be 549 nM.

On to `Nc1[nH]nc2ccc(CN3C(=O)N(Cc4ccccc4)[C@H](CCc4ccccc4)[C@@H](O)[C@H]3Cc3ccccc3)cc12`, for which the Ki in assay [1] stood at 0.28 nM. In the assay with MT2, this molecule showed an IC90 of 126 nM.

`N=C(NO)c1cc(CN2C(=O)N(Cc3ccc(F)c(C(=N)NO)c3)[C@H](Cc3ccccc3)[C@H](O)[C@H]2CCc2ccccc2)ccc1F`: in assay [1], the Ki came out at 0.06 nM. In the assay on MT2, this molecule gave an IC90 of 51 nM.

In assay [1], `O=C1N(CC2CC2)[C@H](CCc2ccccc2)[C@@H](O)[C@@H](Cc2ccccc2)N1CC1CC1` showed a Ki of 9.8 nM.

In the case of `N=C(NO)c1cccc(CN2C(=O)N(Cc3cccc(C(=N)NO)c3)[C@H](Cc3ccc(F)c(F)c3)[C@H](O)[C@H]2CCc2ccc(F)c(F)c2)c1`, in assay [1], the Ki amounted to 0.01 nM. Besides, the IC90 in the assay on MT2 came to 117 nM.

Turning to `O=C1N[C@H](CCc2ccccc2)[C@@H](O)[C@@H](Cc2ccccc2)N1Cc1cccc(O)c1`, in assay [1], the Ki came to 2.6 nM. The molecule also showed an IC90 with MT2 of 4800 nM.

In turn, `O=C1N(Cc2cccc(CO)c2)[C@H]([C@@H](Br)Cc2ccccc2)[C@@H](O)[C@@H](Cc2ccccc2)N1Cc1cccc(CO)c1` yielded a Ki in assay [1] of 11 nM. In addition, the 90% effect level with MT2 (IC90) was put at 2100 nM.

In the case of `N#Cc1cccc(CN2C(=O)N(Cc3cccc(C#N)c3)[C@H](Cc3ccc(F)cc3)[C@H](O)[C@H]2CCc2ccc(F)cc2)c1`, the affinity in assay [1], expressed as Ki, was 14 nM. In the assay on MT2, this molecule returned an IC90 of 1560 nM.

`O=C1N[C@H](CCc2ccccc2)[C@@H](O)[C@@H](Cc2ccccc2)N1Cc1ccc2[nH]ncc2c1` came in with an inhibition constant Ki in assay [1] of 1.2 nM. The molecule also yielded an IC90 in the assay with MT2 of 590 nM.

Molecule `Nc1cccc(CN2C(=O)N(Cc3ccc4[nH]ncc4c3)[C@H](CCc3ccccc3)[C@@H](O)[C@H]2Cc2ccccc2)c1` returned a Ki in assay [1] of 0.1 nM. This molecule also showed an IC90 with MT2 of 16 nM.

With `O=C1N[C@H](Cc2ccccc2)[C@H](O)[C@@H](CCc2ccccc2)N1Cc1ccc2[nH]ncc2c1`, in assay [1], the Ki amounted to 44 nM.

In assay [1], `N#Cc1cccc(CN2C(=O)N[C@H](CCc3ccccc3)[C@@H](O)[C@H]2Cc2ccccc2)c1` registered a Ki of 15 nM.

`NC(=O)c1cc(CN2C(=O)N[C@H](CCc3ccccc3)[C@@H](O)[C@H]2Cc2ccccc2)ccc1F` registered a Ki in assay [1] of 14 nM.

`O=C1N(Cc2ccccc2)[C@H](/C=C/c2ccccc2)[C@@H](O)[C@@H](Cc2ccccc2)N1Cc1ccccc1` returned an inhibition constant (Ki) in assay [1] of 460 nM.

In assay [1], `NC(=O)c1cccc(CN2C(=O)N3C(Cc4ccccc4)[C@@H]3[C@@H](O)[C@H]2Cc2ccccc2)c1` (stereo not given in full) showed a Ki of 320 nM.

On to `NC(=O)c1cccc(CN2C(=O)N[C@H](CCc3ccccc3)[C@@H](O)[C@H]2Cc2ccccc2)c1`, for which affinity in assay [1] was put at a Ki of 5.6 nM.

For the molecule `N#Cc1cccc(CN2C(=O)N(Cc3cccc(C#N)c3)[C@H](Cc3ccccc3)[C@H](O)[C@H]2CCc2ccccc2)c1`, the IC90 in the assay on MT2 was determined as 1600 nM.

In turn, `N/C(=N\O)c1cccc(CN2C(=O)N3C(Cc4ccccc4)[C@@H]3[C@@H](O)[C@H]2Cc2ccccc2)c1` (stereo not given in full) returned a Ki in assay [1] of 12 nM.

`Nc1ccc(CN2C(=O)N(Cc3ccc(N)c(F)c3)[C@H](Cc3ccccc3)[C@H](O)[C@H]2CCc2ccccc2)cc1F` came in with an IC90 in the assay with MT2 of 539 nM.

Consider `O=C1N(Cc2ccccc2)[C@H]([C@@H](Br)Cc2ccccc2)[C@@H](O)[C@@H](Cc2ccccc2)N1Cc1ccccc1`, for which, in assay [1], the Ki came out at 185 nM.

In turn, `O=C1N(Cc2ccccc2)[C@H](CCc2ccccc2)[C@@H](O)[C@@H](Cc2ccccc2)N1Cc1ccccc1` returned an IC90 in the assay with MT2 of 2800 nM.

As to `O=C1N(Cc2ccc3c[nH]nc3c2)[C@H](CCc2ccccc2)[C@@H](O)[C@@H](Cc2ccccc2)N1Cc1ccc2c[nH]nc2c1`, the inhibition constant (Ki) in assay [1] is 0.06 nM. Besides, the IC90 with MT2 is 32 nM.

In assay [1], `N/C(=N\O)c1cccc(CN2C(=O)N(Cc3cccc(N)c3)[C@H](Cc3ccccc3)[C@H](O)[C@H]2CCc2ccccc2)c1` registered a Ki of 0.02 nM. For the same molecule, the IC90 in the assay with MT2 is 17 nM.

`N/C(=N\O)c1cc(CN2C(=O)N[C@H](CCc3ccccc3)[C@@H](O)[C@H]2Cc2ccccc2)ccc1F`: affinity in assay [1] was put at a Ki of 1.4 nM. The molecule further came in with an IC90 in the assay with MT2 of 3780 nM.

In turn, `Nc1[nH]nc2ccc(CN3C(=O)N(Cc4ccccc4)[C@H](Cc4ccccc4)[C@H](O)[C@H]3CCc3ccccc3)cc12` yielded a Ki in assay [1] of 0.65 nM. This molecule also gave an IC90 in the assay on MT2 of 71 nM.

In assay [1], `O=C1N(Cc2ccc3ccccc3c2)[C@H](/C=C/c2ccccc2)[C@@H](O)[C@@H](Cc2ccccc2)N1Cc1ccc2ccccc2c1` registered a Ki of 280 nM.

In turn, `Nc1noc2ccc(CN3C(=O)N(Cc4ccc5onc(N)c5c4)[C@H](Cc4ccccc4)[C@H](O)[C@H]3CCc3ccccc3)cc12` had a Ki in assay [1] of 0.41 nM. Besides, the IC90 in the assay with MT2 stood at 132 nM.

In assay [1], `Nc1cccc(CN2C(=O)N(Cc3ccc4[nH]nc(N)c4c3)[C@H](CCc3ccccc3)[C@@H](O)[C@H]2Cc2ccccc2)c1` came in with a Ki of 0.1 nM. The IC90 in the assay with MT2 was 53 nM.
